What all share (assay): stopped-flow CO2 hydration assay
Assay type in all cases: biochemical

The target in one test is hCA VI (Homo sapiens, UniProt P23280). The gist of the method:
(§1)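 Enzyme-catalysed CO2 hydration was followed by stopped-flow at 557 nm with 0.2 mM phenol red in 20 mM HEPES pH 7.5 and 20 mM Na2SO4. Initial rates were taken over 10–100 s at five CO2 levels (1.7–17 mM). Enzyme was preincubated 15 min at room temperature with six inhibitor concentrations (100 µM–0.1 nM). Uncatalysed rate was subtracted; Ki came from nonlinear least squares, mean of ≥3 determinations.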

In a further test the target is hCA VB (Homo sapiens, UniProt Q9Y2D0). The gist of the method:
as §1

A further test concerns the target hCA VA (Homo sapiens, UniProt P35218). Summed up: as §1
In the next test the target is T1, mCA XV (Mus musculus, UniProt Q99N23).
T1 sequence (Q99N23 19-324): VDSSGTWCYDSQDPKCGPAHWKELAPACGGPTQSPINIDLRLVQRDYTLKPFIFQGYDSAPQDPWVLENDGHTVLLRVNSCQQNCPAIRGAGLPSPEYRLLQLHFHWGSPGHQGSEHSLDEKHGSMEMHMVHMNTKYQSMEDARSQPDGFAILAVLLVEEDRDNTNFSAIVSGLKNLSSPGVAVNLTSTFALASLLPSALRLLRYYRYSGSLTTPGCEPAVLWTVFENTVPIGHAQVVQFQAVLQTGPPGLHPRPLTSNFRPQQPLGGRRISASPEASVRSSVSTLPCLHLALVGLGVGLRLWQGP
The gist of the method:
as §1

For the next test, the target named is hCA IX (Homo sapiens, UniProt Q16790). The gist of the method: as §1
The target in a further test is hCA XII (Homo sapiens, UniProt O43570). The gist of the method: as §1
Chain of hCA XII (O43570 25-354): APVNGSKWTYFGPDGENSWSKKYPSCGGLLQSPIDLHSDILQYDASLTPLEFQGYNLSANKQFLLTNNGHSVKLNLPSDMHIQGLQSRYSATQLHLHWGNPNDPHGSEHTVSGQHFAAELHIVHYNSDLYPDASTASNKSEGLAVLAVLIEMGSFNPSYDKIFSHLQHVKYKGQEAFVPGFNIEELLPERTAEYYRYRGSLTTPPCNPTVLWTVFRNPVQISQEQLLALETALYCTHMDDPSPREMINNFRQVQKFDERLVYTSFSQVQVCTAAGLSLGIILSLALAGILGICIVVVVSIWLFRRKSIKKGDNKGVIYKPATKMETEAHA
Another test concerns the target hCA XIII (Homo sapiens, UniProt Q8N1Q1). Summed up: as §1
The target of another test is hCA I (Homo sapiens, UniProt P00915). Summed up:
as §1

In another test the target is hCA IV (Homo sapiens, UniProt P22748). The gist of the method: as §1
Chain of hCA IV (P22748 19-284): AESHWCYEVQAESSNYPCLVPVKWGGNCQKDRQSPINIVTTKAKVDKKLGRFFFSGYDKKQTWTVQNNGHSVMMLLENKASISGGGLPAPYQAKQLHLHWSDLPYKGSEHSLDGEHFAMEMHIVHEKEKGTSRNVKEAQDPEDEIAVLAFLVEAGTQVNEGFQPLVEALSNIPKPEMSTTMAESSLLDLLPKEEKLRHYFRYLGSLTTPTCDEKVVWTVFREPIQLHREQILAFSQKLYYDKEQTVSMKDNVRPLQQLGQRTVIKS
The target of the next test is hCA III (Homo sapiens, UniProt P07451). Summed up:
as §1

The target in another test is hCA VII (Homo sapiens, UniProt P43166). Summed up:
as §1

In a further test the target is hCA II (Homo sapiens, UniProt P00918). Summed up:
as §1

The structures appear in SMILES notation.

Chain of hCA VB (Q9Y2D0 34-317): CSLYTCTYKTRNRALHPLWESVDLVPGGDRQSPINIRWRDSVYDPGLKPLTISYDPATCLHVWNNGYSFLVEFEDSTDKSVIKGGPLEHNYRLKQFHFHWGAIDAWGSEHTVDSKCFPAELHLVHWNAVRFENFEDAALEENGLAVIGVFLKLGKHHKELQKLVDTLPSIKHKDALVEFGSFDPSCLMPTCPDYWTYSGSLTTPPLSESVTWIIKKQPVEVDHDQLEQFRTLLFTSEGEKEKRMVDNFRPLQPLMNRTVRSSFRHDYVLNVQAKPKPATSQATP
Chain of hCA VI (P23280 18-308): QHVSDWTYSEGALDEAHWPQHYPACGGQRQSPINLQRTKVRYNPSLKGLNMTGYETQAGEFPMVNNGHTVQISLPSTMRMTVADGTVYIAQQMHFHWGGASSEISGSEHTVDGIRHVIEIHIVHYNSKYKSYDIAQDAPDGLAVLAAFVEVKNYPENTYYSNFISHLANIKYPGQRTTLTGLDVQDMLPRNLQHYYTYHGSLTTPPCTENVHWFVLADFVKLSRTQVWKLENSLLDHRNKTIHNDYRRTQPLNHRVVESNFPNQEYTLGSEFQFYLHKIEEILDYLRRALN
Chain of hCA I (P00915 2-261): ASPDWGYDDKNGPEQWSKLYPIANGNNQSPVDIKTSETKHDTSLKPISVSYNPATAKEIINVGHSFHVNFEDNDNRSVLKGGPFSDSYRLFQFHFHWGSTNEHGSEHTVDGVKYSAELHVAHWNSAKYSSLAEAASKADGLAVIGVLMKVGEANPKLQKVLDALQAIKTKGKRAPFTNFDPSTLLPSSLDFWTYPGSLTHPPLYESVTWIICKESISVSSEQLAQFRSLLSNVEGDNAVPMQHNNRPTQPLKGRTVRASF
Chain of hCA VII (P43166 whole entry): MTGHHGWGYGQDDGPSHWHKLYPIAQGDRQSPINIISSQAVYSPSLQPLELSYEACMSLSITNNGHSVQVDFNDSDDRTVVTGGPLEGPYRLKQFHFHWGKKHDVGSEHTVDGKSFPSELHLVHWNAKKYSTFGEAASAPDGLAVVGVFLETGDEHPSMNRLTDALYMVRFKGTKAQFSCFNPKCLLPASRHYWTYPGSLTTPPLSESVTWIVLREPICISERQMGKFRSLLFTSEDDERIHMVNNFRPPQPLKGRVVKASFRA
Chain of hCA III (P07451 2-260): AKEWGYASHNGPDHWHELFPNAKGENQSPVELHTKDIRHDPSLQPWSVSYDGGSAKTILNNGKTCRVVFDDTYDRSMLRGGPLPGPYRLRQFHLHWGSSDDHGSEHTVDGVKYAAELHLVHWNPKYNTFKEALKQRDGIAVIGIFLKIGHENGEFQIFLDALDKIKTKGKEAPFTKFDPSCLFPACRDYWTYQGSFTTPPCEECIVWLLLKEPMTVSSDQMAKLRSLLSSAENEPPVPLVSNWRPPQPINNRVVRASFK
Chain of hCA XIII (Q8N1Q1 whole entry): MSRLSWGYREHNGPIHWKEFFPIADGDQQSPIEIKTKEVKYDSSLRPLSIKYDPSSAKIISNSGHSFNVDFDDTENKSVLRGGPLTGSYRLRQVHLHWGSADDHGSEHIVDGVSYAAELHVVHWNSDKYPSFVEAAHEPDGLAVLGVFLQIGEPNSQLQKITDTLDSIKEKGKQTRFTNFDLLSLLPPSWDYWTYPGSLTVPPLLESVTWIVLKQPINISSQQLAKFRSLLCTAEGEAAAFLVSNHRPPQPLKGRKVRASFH
Chain of hCA VA (P35218 39-305): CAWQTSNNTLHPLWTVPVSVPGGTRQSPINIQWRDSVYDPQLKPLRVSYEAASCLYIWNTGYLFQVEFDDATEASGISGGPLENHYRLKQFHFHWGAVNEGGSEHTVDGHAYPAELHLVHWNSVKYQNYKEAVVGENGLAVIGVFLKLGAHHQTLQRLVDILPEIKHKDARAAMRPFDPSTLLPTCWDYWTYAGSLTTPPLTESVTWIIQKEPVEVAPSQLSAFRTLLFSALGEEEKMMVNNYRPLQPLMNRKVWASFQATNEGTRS

On to `On1ccccc1=S` [compound 4, 1,2-HOPTO], for which the inhibition constant (Ki) – broadly, the dissociation constant of the complex between target and ligand, obtained from inhibition or displacement – at hCA VI worked out at 3.6 µM; on hCA VB, 3.8 µM; on hCA VA, 4 µM; at mCA XV, 4.7 µM; on hCA IX it was 9.2 µM; on hCA XII it was 4.8 µM. For the same compound, the Ki at hCA XIII worked out at 10.8 µM; at hCA I it was 9.4 µM; at hCA IV, 4.4 µM; at hCA III, 7.5 µM; on hCA VII, 3.6 µM; at hCA II it was 4.1 µM.

`Cc1occc(=S)c1O` [compound 2, thiomaltol]: the inhibition constant Ki stood at 3.2 µM on hCA VI; 4 µM at hCA VB; 4.2 µM at hCA VA; 10 µM on hCA IX; 4.5 µM on hCA XII; 10.4 µM at hCA XIII. In addition, the Ki was determined as 8.3 µM at hCA I; 4.6 µM on hCA IV; 8.4 µM at hCA III; 3.6 µM at hCA VII; 4 µM on hCA II.

For `Cc1occc(=O)c1O` [compound 1, maltol], the inhibitory constant (Ki) at hCA VI stood at 3.5 µM; on hCA VB it was 4.3 µM; on hCA VA it was 4.6 µM; on mCA XV, 2.8 µM; on hCA IX, 9.5 µM; on hCA XII, 4 µM. Also, the inhibitory constant (Ki) on hCA XIII amounted to 10.4 µM; on hCA I it was 9.1 µM; at hCA IV it was 4.3 µM; on hCA III, 9.5 µM; at hCA VII, 3.4 µM; at hCA II it was 3.6 µM.
